Assay results taken from PMC2884008 (Chemistry & biology, 2010).
Entries after “also recorded” stand apart in the source; their conditions may differ. Like-named read-outs stand apart in the source and are kept apart here.

What was measured:
[1] = molecular target: T1, p300 HAT (Homo sapiens, UniProt Q09472, DEL1529-1560/M1652G); assay: direct radioactive 14C-acetyl-CoA transfer p300 HAT assay; type: biochemical; details: for p300 HAT inhibition, in words: analogs compared with C646
T1 sequence (Q09472 with tags, fused parts or gaps DEL1529-1560/M1652G limits assumed): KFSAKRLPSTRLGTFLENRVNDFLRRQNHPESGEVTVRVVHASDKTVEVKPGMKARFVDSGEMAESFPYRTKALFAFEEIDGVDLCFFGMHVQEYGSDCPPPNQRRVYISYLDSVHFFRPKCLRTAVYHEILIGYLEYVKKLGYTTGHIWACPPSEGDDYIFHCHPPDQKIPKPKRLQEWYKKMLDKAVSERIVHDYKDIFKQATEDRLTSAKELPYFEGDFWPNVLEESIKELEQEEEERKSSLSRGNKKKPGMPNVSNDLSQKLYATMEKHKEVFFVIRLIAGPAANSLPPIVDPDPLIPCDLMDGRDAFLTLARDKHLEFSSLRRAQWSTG

[2] = system: three melanoma and three non-small cell lung cancer lines; assay: 3H-thymidine incorporation in cancer cell line panel; type: cell-based, human; details: 24 h
How it was run: (§1)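 Melanoma lines were grown in DMEM and NSCLC lines in RPMI 1640, both with 10% FBS, pen-strep and L-glutamine. About 5000 cells/well at ~60% sub-confluence were attached at 37°C, then exposed 24 h with DMSO at 0.2% in every condition. 3H-thymidine was added at 10 μCi/ml final for 5 h; cells were harvested onto filters and counted. Triplicates; counts normalized to pre-treatment counts.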

[3] = molecular target: serotonin N-acetyltransferase (Ovis aries, UniProt Q29495); assay: coupled spectrophotometric AANAT assay; type: biochemical; details: compound at 10 μM
[4] = system: p300 HAT mutant Y1467F; assay: C646 inhibition of p300 HAT mutant Y1467F; type: biochemical; details: Ki = IC50/(S/Km+1)
[5] = molecular target: MOZ histone acetyltransferase (Homo sapiens, UniProt Q92794); assay: direct radioactive HAT assay with hMOZ; type: biochemical; details: compound at 10 μM
How it was run: (§2)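 Enzyme: Rtt109/Vps75 70 ng, yGcn5 15 ng, SAS 300 ng, hMOZ 1 μg. After 10 min at 30°C, reactions were started with 20 μM 12C/14C-AcCoA (1:1) and run 2–4 min. Product was resolved by Tris-Tricine SDS-PAGE and quantified by autoradiography. Duplicates.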

[6] = system: immortalized murine fibroblast cell line, NIH3T3; assay: 3H-thymidine incorporation in NIH3T3; type: cell-based; details: 20 μM
[7] = system: WM35; assay: cell cycle analysis by propidium iodide FACS, WM35; type: cell-based, human; details: 20 μM, 24 h
How it was run: (§3)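 Cells were exposed to 20 μM test compound or DMSO for 24 h. More than 10^6 cells were fixed in 70% ethanol at 4°C for ≥2 h, rehydrated in PBS and stained 20 min at 37°C with PI in 0.1% Triton X-100/PBS containing RNase A. DNA content was read by flow cytometry, and the S-phase fraction was taken as the read-out.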

[8] = system: WM983A cells; assay: global histone H3 acetylation in WM983A cells by western blotting; type: cell-based, human; details: 6 h, increasing concentrations
[9] = system: p300 HAT mutant R1410A; assay: C646 inhibition of p300 HAT mutant R1410A; type: biochemical; details: Ki = IC50/(S/Km+1)
[10] = molecular target: PCAF histone acetyltransferase (Homo sapiens, UniProt Q92831); assay: coupled spectrophotometric PCAF assay; type: biochemical; details: compound at 10 μM
[11] = thiol adduct formation by NMR and chromatography; type: physicochemical; details: buffer conditions of the enzyme assay
[12] = system: C3H 10T1/2 mouse fibroblasts; assay: histone acetylation in mouse cells, western blots of SDS and acid-urea gels; type: cell-based
How it was run: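 C3H 10T1/2 fibroblasts were grown in DMEM/10% FCS at 37°C, 6% CO2, then made quiescent in 0.5% FCS for 18–20 h. TSA at 33 nM was added for the final 30 min where used. Histones were acid-extracted, run on SDS and acid-urea gels and western blotted.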

[13] = system: p300 HAT mutant T1411A; assay: C646 inhibition of p300 HAT mutant T1411A; type: biochemical; details: Ki = IC50/(S/Km+1)
[14] = system: lung cancer line H23; assay: 3H-thymidine incorporation in H23; type: cell-based, human; details: C646 10 μM or Lys-CoA-Tat 25 μM, 24 h
How it was run: as §1

[15] = molecular target: Sas histone acetyltransferase (Saccharomyces cerevisiae, UniProt P40963); assay: direct radioactive HAT assay with SAS complex; type: biochemical; details: compound at 10 μM
How it was run: as §2

[16] = system: WM983A; assay: cell cycle analysis by propidium iodide FACS, WM983A; type: cell-based, human; details: 20 μM, 24 h
How it was run: as §3

[17] = molecular target: Rtt109 histone acetyltransferase (Saccharomyces cerevisiae, UniProt Q07794); assay: direct radioactive HAT assay with Rtt109/Vps75 complex; type: biochemical; details: compound at 10 μM
How it was run: as §2

[18] = system: melanoma line WM35; assay: 3H-thymidine incorporation in WM35; type: cell-based, human; details: C646 10 μM or Lys-CoA-Tat 25 μM, 24 h
How it was run: as §1

[19] = molecular target: GCN5 histone acetyltransferase (Saccharomyces cerevisiae, UniProt Q03330); assay: direct radioactive HAT assay with yeast GCN5; type: biochemical; details: compound at 10 μM
How it was run: as §2

[20] = system: p300 HAT mutant W1466F; assay: C646 inhibition of p300 HAT mutant W1466F; type: biochemical; details: Ki = IC50/(S/Km+1)
[21] = system: melanoma line WM983A; assay: 3H-thymidine incorporation in WM983A; type: cell-based, human; details: 24 h
How it was run: as §1

[22] = molecular target: p300/CBP HAT; details: read-out: Ki for p300/CBP HAT, cited from earlier work
[23] = system: p300/CBP HAT; assay: p300 HAT inhibition, literature values; type: biochemical; details: Ki compared with C646

Sequence of GCN5 histone acetyltransferase (Q03330 whole entry): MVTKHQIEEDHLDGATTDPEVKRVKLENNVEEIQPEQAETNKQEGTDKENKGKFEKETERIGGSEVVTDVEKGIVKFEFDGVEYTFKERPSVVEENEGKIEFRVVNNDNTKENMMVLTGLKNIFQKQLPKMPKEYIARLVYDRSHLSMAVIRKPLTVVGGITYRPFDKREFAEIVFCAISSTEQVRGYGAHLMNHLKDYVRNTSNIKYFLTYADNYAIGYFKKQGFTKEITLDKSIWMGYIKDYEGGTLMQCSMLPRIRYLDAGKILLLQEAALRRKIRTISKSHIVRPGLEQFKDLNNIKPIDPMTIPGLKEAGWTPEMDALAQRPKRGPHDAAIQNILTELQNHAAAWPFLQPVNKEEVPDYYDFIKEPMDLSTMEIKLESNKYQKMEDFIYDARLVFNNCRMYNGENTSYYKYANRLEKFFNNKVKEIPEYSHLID
Sequence of PCAF histone acetyltransferase (Q92831 493-658 limits assumed): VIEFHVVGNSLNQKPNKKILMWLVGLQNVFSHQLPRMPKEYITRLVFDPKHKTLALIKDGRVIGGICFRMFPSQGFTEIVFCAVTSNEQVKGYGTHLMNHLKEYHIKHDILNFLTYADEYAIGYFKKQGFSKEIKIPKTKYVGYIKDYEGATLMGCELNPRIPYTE
Sequence of serotonin N-acetyltransferase (Q29495 whole entry): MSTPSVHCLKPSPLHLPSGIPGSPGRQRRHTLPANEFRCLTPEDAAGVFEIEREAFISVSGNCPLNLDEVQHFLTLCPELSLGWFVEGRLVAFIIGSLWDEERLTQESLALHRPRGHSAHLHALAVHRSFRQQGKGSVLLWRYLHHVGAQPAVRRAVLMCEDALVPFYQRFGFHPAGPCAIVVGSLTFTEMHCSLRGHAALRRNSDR
Sequence of Rtt109 histone acetyltransferase (Q07794 whole entry): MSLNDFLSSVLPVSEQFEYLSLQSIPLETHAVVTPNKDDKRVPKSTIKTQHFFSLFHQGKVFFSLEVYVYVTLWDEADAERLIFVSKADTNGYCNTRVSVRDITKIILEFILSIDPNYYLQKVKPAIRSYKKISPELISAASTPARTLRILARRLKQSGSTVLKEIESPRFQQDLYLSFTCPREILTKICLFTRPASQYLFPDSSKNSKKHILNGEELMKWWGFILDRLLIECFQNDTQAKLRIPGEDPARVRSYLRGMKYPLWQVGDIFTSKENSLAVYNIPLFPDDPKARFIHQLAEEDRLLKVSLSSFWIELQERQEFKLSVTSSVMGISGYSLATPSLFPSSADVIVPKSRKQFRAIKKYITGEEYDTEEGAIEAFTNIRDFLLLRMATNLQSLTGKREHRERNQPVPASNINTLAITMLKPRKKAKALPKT
Sequence of Rtt109 histone acetyltransferase (P53853 whole entry partner): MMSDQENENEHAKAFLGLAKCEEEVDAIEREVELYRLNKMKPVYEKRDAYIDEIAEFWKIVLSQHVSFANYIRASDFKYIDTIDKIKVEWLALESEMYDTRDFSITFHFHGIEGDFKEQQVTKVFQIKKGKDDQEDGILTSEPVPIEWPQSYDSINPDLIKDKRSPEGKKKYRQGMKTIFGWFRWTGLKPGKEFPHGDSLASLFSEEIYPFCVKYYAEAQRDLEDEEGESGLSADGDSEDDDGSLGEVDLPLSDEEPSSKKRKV
Sequence of Sas histone acetyltransferase (P40963 whole entry): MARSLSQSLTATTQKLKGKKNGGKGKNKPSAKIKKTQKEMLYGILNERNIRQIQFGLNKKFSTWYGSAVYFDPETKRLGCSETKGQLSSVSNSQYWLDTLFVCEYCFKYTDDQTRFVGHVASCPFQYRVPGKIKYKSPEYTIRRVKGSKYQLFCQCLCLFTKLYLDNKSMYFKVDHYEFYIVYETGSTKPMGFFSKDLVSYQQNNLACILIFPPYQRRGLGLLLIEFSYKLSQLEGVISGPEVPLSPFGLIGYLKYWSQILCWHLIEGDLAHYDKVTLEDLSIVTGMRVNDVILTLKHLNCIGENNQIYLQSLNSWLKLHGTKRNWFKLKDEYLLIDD
Sequence of Sas histone acetyltransferase (Q04003 whole entry partner): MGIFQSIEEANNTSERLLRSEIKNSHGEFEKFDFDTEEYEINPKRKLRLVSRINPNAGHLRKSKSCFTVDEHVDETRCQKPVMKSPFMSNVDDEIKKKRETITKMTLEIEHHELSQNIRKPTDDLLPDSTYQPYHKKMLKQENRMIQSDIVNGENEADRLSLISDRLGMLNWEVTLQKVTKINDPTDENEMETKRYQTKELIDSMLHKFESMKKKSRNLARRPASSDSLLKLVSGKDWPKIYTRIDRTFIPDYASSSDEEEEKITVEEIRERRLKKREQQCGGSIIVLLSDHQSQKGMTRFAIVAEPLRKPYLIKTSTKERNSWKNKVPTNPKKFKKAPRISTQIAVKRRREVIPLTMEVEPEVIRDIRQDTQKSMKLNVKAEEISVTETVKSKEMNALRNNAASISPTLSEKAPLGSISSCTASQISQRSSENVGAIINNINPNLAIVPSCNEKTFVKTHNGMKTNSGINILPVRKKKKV
Sequence of Sas histone acetyltransferase (Q99314 whole entry partner): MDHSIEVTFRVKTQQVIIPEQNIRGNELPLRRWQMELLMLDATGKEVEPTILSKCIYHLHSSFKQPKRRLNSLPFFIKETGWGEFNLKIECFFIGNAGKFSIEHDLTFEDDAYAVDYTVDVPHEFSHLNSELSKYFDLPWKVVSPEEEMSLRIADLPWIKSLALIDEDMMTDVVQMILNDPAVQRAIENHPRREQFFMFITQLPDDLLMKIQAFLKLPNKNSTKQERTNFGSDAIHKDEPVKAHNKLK
Sequence of MOZ histone acetyltransferase (Q92794 497-780 limits assumed): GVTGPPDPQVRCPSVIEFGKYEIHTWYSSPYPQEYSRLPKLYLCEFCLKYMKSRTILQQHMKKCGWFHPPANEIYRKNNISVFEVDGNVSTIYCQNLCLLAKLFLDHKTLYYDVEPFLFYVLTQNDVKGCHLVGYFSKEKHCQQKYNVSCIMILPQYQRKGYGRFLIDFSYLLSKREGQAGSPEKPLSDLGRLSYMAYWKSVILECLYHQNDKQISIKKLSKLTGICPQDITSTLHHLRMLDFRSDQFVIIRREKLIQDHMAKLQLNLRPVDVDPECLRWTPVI

CC1=NN(c2ccc(S(=O)(=O)O)cc2)C(=O)C1=Cc1ccc(-c2cc(C)c(C)cc2[N+](=O)[O-])o1 [Compound 6f]
p300 HAT inhibition, in words [1]: well tolerated

CC1=NN(c2cccc(C(=O)O)c2)C(=O)C1=Cc1ccc(-c2cc(C)c(C)cc2[N+](=O)[O-])o1 [Compound 6e]
p300 HAT inhibition, in words [1]: well tolerated

Ac-Asp-Asp-Asp-Asp-Tat [Ac-DDDD-Tat, reference compound]
p300 HAT inhibition, in words [1]: lack p300 inhibitory properties | 3H-thymidine incorporation, control compounds [2]: no effects

CC1=NN(c2ccc(C(=O)O)cc2)C(=O)/C1=C\c1ccc(-c2cc(C)c(C)cc2[N+](=O)[O-])o1 [Compound C646]
inhibition of serotonin N-acetyltransferase [3]: less than 10% | increase of apparent Ki versus wild type p300 [4]: at least 2 fold | inhibition of MOZ [5]: less than 10% | 3H-thymidine incorporation / cell proliferation [6]: not inhibited; also recorded: does not have a significant inhibitory effect | 3H-thymidine incorporation ([2]; C646 10 μM): capable of reducing; also recorded: Two out of three non-small cell lung adenocarcinoma cell lines demonstrate significant growth inhibition | cell cycle effect [7]: G1-S cell cycle arrest; also recorded: decrease in %S phase | global histone H3 acetylation [8]: dose-dependent reduction; also recorded: blocks H3 acetylation | increase of apparent Ki versus wild type p300 [9]: at least 2 fold | inhibition of PCAF [10]: less than 10% | thiol adduct formation with DTT or beta-mercaptoethanol [11]: no evidence of reaction | basal acetylation levels of H3 and H4 ([12]; 25 μM, 1-3 h, H3K9ac, H4K12ac): slightly diminished; also recorded: reduces histone H3 and H4 acetylation levels | TSA-inducible acetylation of H3 and H4 ([12]; 25 μM, 1-3 h before TSA (33 nM, final 30 min)): virtually completely inhibits; also recorded: abrogates TSA-induced acetylation | increase of apparent Ki versus wild type p300 [13]: at least 2 fold | 3H-thymidine incorporation [14]: quite susceptible | inhibition of Sas [15]: less than 10% | cell cycle effect [16]: G1-S cell cycle arrest; also recorded: decrease in %S phase | inhibition of Rtt109 [17]: less than 10% | 3H-thymidine incorporation [18]: quite susceptible | inhibition of GCN5 [19]: less than 10% | increase of apparent Ki versus wild type p300 [20]: 7 fold | IC50 ([21]; read-out: IC50 for 3H-thymidine incorporation): 10 to 20 µM | cell proliferation via 3H-thymidine incorporation ([21]; up to 20 μM): inhibits WM983A melanoma cell proliferation

CC(=O)N[C@@H](CCCCNC(=O)CSCCNC(=O)CCNC(=O)[C@H](O)C(C)(C)COP(=O)(O)OP(=O)(O)OC[C@H]1O[C@@H](n2cnc3c(N)ncnc32)[C@H](O)[C@@H]1OP(=O)(O)O)C(N)=O [Lys-CoA]
Ki ([22]; ref Lau et al., 2000): 20 nM | fold more potent than C646 [23]: 20 fold

CC1=NN(c2ccc(C(=O)O)cc2)C(=O)C1=Cc1ccc(-c2cc(C)c(C)cc2CO)o1 [Compound 6l]
p300 HAT inhibition, in words [1]: substantial reduction in potency

COC(=O)c1cccc(N2N=C(C)C(=Cc3ccc(-c4cc(C)c(C)cc4[N+](=O)[O-])o3)C2=O)c1 [Compound 6i]
p300 HAT inhibition, in words [1]: well tolerated

COC(=O)c1ccc(N2N=C(C)C(=Cc3ccc(-c4cc(C)c(C)cc4[N+](=O)[O-])o3)C2=O)cc1 [Compound 6h]
weakening of p300 inhibitory potency compared with C646 ([1]; relative IC50 referenced to C646): > 15 fold

COc1ccc(C(=O)C2=C3OC(C)(C)[C@@H](CC=C(C)C)C[C@@]34C[C@@H](CC=C(C)C)C(C)(C)[C@@](CC=C(C)C)(C2=O)C4=O)cc1O [LTK14]
Ki ([22]; ref Mantelingu et al., 2007, Arif et al., 2009): 5100 nM | fold weaker than C646 [23]: about 12 fold

CC(/C=C/C(=O)NO)=C\[C@@H](C)C(=O)c1ccc(N(C)C)cc1 [TSA, trichostatin A, reference compound]
H3 and H4 acetylation after HDAC inhibitor ([12]; TSA 33 nM, 30 min): increased H3 and H4 acetylation

CC1=NN(c2ccc(C(N)=O)cc2)C(=O)C1=Cc1ccc(-c2cc(C)c(C)cc2[N+](=O)[O-])o1 [Compound 6a]
p300 HAT inhibition, in words [1]: well tolerated

CC1=NN(c2ccc(S(N)(=O)=O)cc2)C(=O)C1=Cc1ccc(-c2cc(C)c(C)cc2[N+](=O)[O-])o1 [Compound 6g]
p300 HAT inhibition, in words [1]: well tolerated
